Holding throughout (type): functional
The subject of one experiment is Enterobacter cloacae. In words: Minimum inhibitory concentration against Enterobacter cloacae HA 2646 in vitro.
The subject of experiment [1] is Staphylococcus aureus. The experiment is described as follows: Minimum inhibitory concentration against Staphylococcus aureus H228 in vitro.
Another experiment has as its system Streptococcus pyogenes. In words: Minimum inhibitory concentration against Streptococcus pyogenes C203 in vitro.
A further experiment concerns Klebsiella pneumoniae. The experiment is described as follows: Minimum inhibitory concentration against Klebsiella pneumoniae MGH-2 in vitro.
The next experiment relates to Pseudomonas aeruginosa. The experiment is described as follows: Minimum inhibitory concentration against Pseudomonas aeruginosa UI-18 in vitro.
The test system of experiment [2] is Staphylococcus aureus. The experiment is described as follows: Minimum inhibitory concentration against Staphylococcus aureus UC-76 in vitro.
Experiment [3] has as its system Escherichia coli. The experiment is described as follows: Minimum inhibitory concentration against Escherichia coli H560 in vitro.
The subject of experiment [4] is Staphylococcus aureus. In words: In vivo potency against Staphylococcus aureus using mouse protection assay following s.c. administration. The note with it: sc, read-out: PD50.
Experiment [5] relates to Staphylococcus aureus. The experiment is described as follows: In vivo potency against Staphylococcus aureus using mouse protection assay following p.o. administration. The settings on record: po, read-out: PD50.
The test system of the next experiment is Providencia rettgeri. The experiment is described as follows: Minimum inhibitory concentration against Providencia rettgeri H1771 in vitro.
The next experiment relates to Enterococcus faecalis. In words: Minimum inhibitory concentration against Streptococcus faecalis MGH-2 in vitro.
For experiment [6], the system named is Mus musculus. In words: In vivo potency against Escherichia coli vogel using mouse protection assay when given subcutaneously. The note with it: sc, read-out: PD50.
The test system of experiment [7] is Mus musculus. In words: In vivo potency against Escherichia coli vogel using mouse protection assay when given perorally. The settings on record: po, read-out: PD50.
For experiment [8], the system named is Escherichia coli. In words: Minimum inhibitory concentration against Escherichia coli vogel in vitro.
A further experiment concerns Streptococcus pneumoniae. The experiment is described as follows: Minimum inhibitory concentration against Streptococcus pneumoniae SV-1 in vitro.
Experiment [9] deals with Escherichia coli. In words: Minimum concentration needed to produce linear DNA at an intensity relative to oxolinic at 10 ug/mL in Escherichia coli H560 in vitro. The essentials: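 DNA gyrase cleavage test, run as previously described: end point is the lowest drug level (µg/mL) that yields linear DNA at a band intensity matching oxolinic acid at 10 µg/mL. Values come from duplicate or triplicate experiments and are stated as accurate to ±50%.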

Consider 8 compounds from ChEMBL document CHEMBL1124270, “Quinolone antibacterial agents. Synthesis and structure-activity relationships of 8-substituted quinoline-3-carboxylic acids and 1,8-naphthyridine-3-carboxylic acids” (1988).

Molecules are shown by their SMILES. ≈ marks a conversion by molar mass, not a printed value.

As usually defined, the MIC is the smallest concentration in the dilution series that meets the test's criterion for growth inhibition. Low readings indicate a more susceptible organism, high ones a less susceptible organism.

With `CC(C)NCC1CCN(c2nc3c(cc2F)c(=O)c(C(=O)O)cn3C2CC2)C1` (stereo not given), the MIC amounted to 0.2 µg/mL (≈ 0.515 µM) against Enterobacter cloacae; 0.2 µg/mL (≈ 0.515 µM) in the experiment with Staphylococcus aureus [1]; 0.2 µg/mL (≈ 0.515 µM) against Streptococcus pyogenes; 0.4 µg/mL (≈ 1.03 µM) in the experiment on Klebsiella pneumoniae; 0.8 µg/mL (≈ 2.06 µM) against Pseudomonas aeruginosa; 0.1 µg/mL (≈ 0.257 µM) against Staphylococcus aureus [2]. The MIC stood at 0.1 µg/mL (≈ 0.257 µM) in the experiment with Escherichia coli [3]; 1.6 µg/mL (≈ 4.12 µM) with Providencia rettgeri; 0.2 µg/mL (≈ 0.515 µM) with Enterococcus faecalis; 0.2 µg/mL (≈ 0.515 µM) against Escherichia coli [8]; 0.2 µg/mL (≈ 0.515 µM) with Streptococcus pneumoniae. In addition, the ED50 in the experiment on Staphylococcus aureus [4] is 16 mg/kg; in the experiment on Staphylococcus aureus [5], 35 mg/kg; in the experiment on Mus musculus [6] it was 2 mg/kg; in the experiment with Mus musculus [7], 8 mg/kg. The compound further yielded a DNA cleavage conc (gyrase) in the experiment with Escherichia coli [9] of 2.5 µg/mL.

On to `Cl.O=C(O)c1cn(C2CC2)c2c([N+](=O)[O-])c(N3CCNCC3)c(F)cc2c1=O`, for which the MIC against Enterobacter cloacae came to 0.2 µg/mL; with Staphylococcus aureus [1], 1.6 µg/mL; in the experiment on Streptococcus pyogenes, 12.5 µg/mL; against Klebsiella pneumoniae, 0.8 µg/mL; against Pseudomonas aeruginosa, 1.6 µg/mL; in the experiment on Staphylococcus aureus [2] it was 0.4 µg/mL. Moreover, the MIC in the experiment on Escherichia coli [3] came out at 0.4 µg/mL; with Providencia rettgeri, 3.1 µg/mL; against Enterococcus faecalis, 6.3 µg/mL; with Escherichia coli [8], 0.2 µg/mL; in the experiment on Streptococcus pneumoniae, 12.5 µg/mL. Further, the values for the ED50 with Mus musculus [6] and in the experiment with Mus musculus [7] were 3 mg/kg and 10 mg/kg, respectively.

`Cl.Nc1c(N2CCC(N)C2)c(F)cc2c(=O)c(C(=O)O)cn(C3CC3)c12` (stereo not given): the MIC in the experiment with Enterobacter cloacae was 0.2 µg/mL; with Staphylococcus aureus [1], 3.1 µg/mL; in the experiment on Streptococcus pyogenes, 3.1 µg/mL; with Klebsiella pneumoniae, 0.4 µg/mL; in the experiment on Pseudomonas aeruginosa, 1.6 µg/mL; in the experiment with Staphylococcus aureus [2] it was 0.4 µg/mL. Moreover, the MIC against Escherichia coli [3] amounted to 0.1 µg/mL; in the experiment with Providencia rettgeri, 0.8 µg/mL; with Enterococcus faecalis it was 3.1 µg/mL; in the experiment on Escherichia coli [8] it was 0.4 µg/mL; against Streptococcus pneumoniae, 3.1 µg/mL. Besides, the results for the ED50 in the experiment on Mus musculus [6] and with Mus musculus [7] were 6 mg/kg and 50 mg/kg, respectively. The DNA cleavage conc (gyrase) with Escherichia coli [9] came to 18 µg/mL.

Consider `CC1COc2c(N3CCC(N)C3)c(F)cc3c(=O)c(C(=O)O)cn1c23.Cl` (stereo not given), for which the MIC stood at 0.4 µg/mL against Enterobacter cloacae; 1.6 µg/mL against Staphylococcus aureus [1]; 0.2 µg/mL against Streptococcus pyogenes; 0.4 µg/mL against Klebsiella pneumoniae; 0.4 µg/mL in the experiment with Pseudomonas aeruginosa; 0.1 µg/mL against Staphylococcus aureus [2]. Besides, the MIC stood at 0.2 µg/mL with Escherichia coli [3]; 0.8 µg/mL in the experiment on Providencia rettgeri; 1.6 µg/mL with Enterococcus faecalis; 0.4 µg/mL against Escherichia coli [8]; 0.8 µg/mL against Streptococcus pneumoniae. Also, the values for the ED50 with Mus musculus [6] and with Mus musculus [7] were 2 mg/kg and 25 mg/kg, respectively. This compound also came in with a DNA cleavage conc (gyrase) with Escherichia coli [9] of 0.75 µg/mL.

In the case of `CC(C)NCC1CCN(c2cc3c(cc2F)c(=O)c(C(=O)O)cn3C2CC2)C1.Cl` (stereo not given), the MIC stood at 0.1 µg/mL in the experiment on Enterobacter cloacae; 0.2 µg/mL with Staphylococcus aureus [1]; 0.05 µg/mL in the experiment on Streptococcus pyogenes; 0.2 µg/mL in the experiment with Klebsiella pneumoniae; 3.1 µg/mL against Pseudomonas aeruginosa; 0.025 µg/mL against Staphylococcus aureus [2]. The MIC in the experiment with Escherichia coli [3] came to 0.05 µg/mL; against Providencia rettgeri, 0.8 µg/mL; against Enterococcus faecalis it was 0.1 µg/mL; in the experiment with Escherichia coli [8] it was 0.1 µg/mL; in the experiment with Streptococcus pneumoniae, 0.025 µg/mL. For the same compound, the results for the ED50 in the experiment on Mus musculus [6] and in the experiment on Mus musculus [7] were 4 mg/kg and 25 mg/kg, respectively.

With `CN(C)CC1CCN(c2c(F)cc3c(=O)c(C(=O)O)cn(C4CC4)c3c2N)C1.Cl` (stereo not given), the MIC is 0.2 µg/mL in the experiment with Enterobacter cloacae; 0.2 µg/mL against Staphylococcus aureus [1]; 0.4 µg/mL against Streptococcus pyogenes; 0.8 µg/mL against Klebsiella pneumoniae; 3.1 µg/mL against Pseudomonas aeruginosa; 0.1 µg/mL with Staphylococcus aureus [2]. In addition, the MIC against Escherichia coli [3] was 0.4 µg/mL; against Providencia rettgeri, 0.8 µg/mL; against Enterococcus faecalis, 0.4 µg/mL; in the experiment on Escherichia coli [8], 0.4 µg/mL; with Streptococcus pneumoniae, 0.4 µg/mL. Besides, the ED50 was determined as 81 mg/kg in the experiment with Staphylococcus aureus [4], 100 mg/kg with Staphylococcus aureus [5], 4 mg/kg in the experiment with Mus musculus [6] and 9 mg/kg in the experiment on Mus musculus [7]. In the experiment on Escherichia coli [9], this compound yielded a DNA cleavage conc (gyrase) of 5 µg/mL.

Consider `Cl.NC1CCN(c2c(F)cc3c(=O)c(C(=O)O)cn(C4CC4)c3c2[N+](=O)[O-])C1` (stereo not given), for which the minimum inhibitory concentration (MIC) was determined as 0.2 µg/mL in the experiment with Enterobacter cloacae; 0.8 µg/mL against Staphylococcus aureus [1]; 1.6 µg/mL with Streptococcus pyogenes; 0.4 µg/mL against Klebsiella pneumoniae; 1.6 µg/mL against Pseudomonas aeruginosa; 0.2 µg/mL against Staphylococcus aureus [2]. Besides, the MIC in the experiment on Escherichia coli [3] worked out at 0.4 µg/mL; against Providencia rettgeri, 0.8 µg/mL; against Enterococcus faecalis, 1.6 µg/mL; against Escherichia coli [8], 0.2 µg/mL; against Streptococcus pneumoniae it was 1.6 µg/mL. In addition, the ED50 with Mus musculus [6] was 9 mg/kg; in the experiment with Mus musculus [7], 30 mg/kg.

`O=C(O)c1cn(C2CC2)c2nc(N3CCNCC3)c(F)cc2c1=O`: the MIC worked out at 0.1 µg/mL (≈ 0.301 µM) against Enterobacter cloacae; 1.6 µg/mL (≈ 4.81 µM) in the experiment with Staphylococcus aureus [1]; 1.6 µg/mL (≈ 4.81 µM) in the experiment on Streptococcus pyogenes; 0.1 µg/mL (≈ 0.301 µM) in the experiment with Klebsiella pneumoniae; 0.2 µg/mL (≈ 0.602 µM) against Pseudomonas aeruginosa; 0.4 µg/mL (≈ 1.2 µM) in the experiment with Staphylococcus aureus [2]. The MIC in the experiment with Escherichia coli [3] worked out at 0.05 µg/mL (≈ 0.15 µM); against Providencia rettgeri, 0.2 µg/mL (≈ 0.602 µM); against Enterococcus faecalis, 1.6 µg/mL (≈ 4.81 µM); with Escherichia coli [8], 0.05 µg/mL (≈ 0.15 µM); against Streptococcus pneumoniae, 1.6 µg/mL (≈ 4.81 µM). The ED50 is 6 mg/kg in the experiment on Staphylococcus aureus [4], 14 mg/kg in the experiment with Staphylococcus aureus [5], 0.4 mg/kg with Mus musculus [6] and 0.7 mg/kg with Mus musculus [7]. In the experiment on Escherichia coli [9], the DNA cleavage conc (gyrase) stood at 1 µg/mL.
